Converted amounts (≈) assume the structure as drawn. The source made the active and inactive calls. The rule behind the calls is not given here.
Experiments:
[1] = Metabolic stability in CD-1 mouse liver microsomes assessed as half life at 1 uM preincubated for 5 mins before addition of NADPH by LC-MS/MS method; format: ADME
FaDu [2] = experiment: Antitumor activity against human FADU cells xenografted in CD-1 mouse assessed as inhibition of tumor growth at 10 mg/kg, po qd for 10 days measured at 3 to 9 days; format: functional, organism-based
Outline: (§1)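 FaDu xenografts established in mice before dosing; compound given by oral gavage once daily for 10 days. Tumor volume was followed over time and compared with a vehicle control group, with significance assessed at days 3, 6, 9, 13 and 15. Body weight and survival were also recorded.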

FaDu [3] = experiment: Selectivity index, ratio of EC50 for cell cycle arrest in human FADU cells to LC50 for cytotoxicity against human FADU cells; format: functional
Outline: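 G2/M arrest EC50 came from a 24 h dose–response of propidium iodide flow cytometry in FaDu cells. It was compared with the LC50 from a 72 h MTT assay in FaDu cells (triplicate wells, A570, viability relative to DMSO, nonlinear regression).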

[4] = Solubility in 2% DMSO containing 50 mM potassium phosphate buffer solution pH 7.4 at 10 uM by dynamic light scattering method; details: pH 7.4, 10 µM
SH-SY5Y = experiment: Cytotoxicity against human SH-SY5Y cells assessed as reduction in cell viability after 72 hrs by MTT assay; format: functional, cell-based
Outline: (§2)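 Cells plated at an appropriate density and left 24 h to attach, then dosed in triplicate with compound diluted from 10 mM DMSO stocks into full growth medium (added at 2× final concentration). After 72 h, cells PBS-washed and given MTT (0.5 mg/mL in PBS) for 45−60 min. Formazan dissolved in 0.1 M HCl/2-propanol, A570 read (650 nm reference). Viability normalised to DMSO control; LC50 by nonlinear regression.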

SK-MEL-28 = experiment: Cytotoxicity against human SK-MEL-28 cells assessed as reduction in cell viability after 72 hrs by MTT assay; format: functional, cell-based; outline: as §2
Tubulin [5] = molecular target: T1, Tubulin (Sus scrofa, UniProt P02554+P02550); experiment: Inhibition of porcine brain tubulin polymerization assessed as reduction in GTP-induced microtubule assembly after 60 mins by OD340 method
Tubulin (Sus scrofa) [6] = molecular target: T2, Tubulin (Sus scrofa) (UniProt P02554+P02550); experiment: Displacement of [3H]-paclitaxel from biotinylated porcine tubulin after 25 mins by competitive binding assay; format: protein assay
Outline: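 Biotinylated porcine tubulin precoupled to SPA beads for 30 min at 4 °C, then 0.05 μM [3H]-paclitaxel and test compound added in G-PEM with 1 mM GTP, 3% DMSO, duplicate wells, 25 min at rt. Nonspecific binding taken with 1000-fold unlabeled excess. IC50 from seven-point semilog curves, four-parameter fit.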

FaDu [7] = experiment: Cytotoxicity against human FADU multicellular tumor spheroid assessed as effect on normal spheroid growth at 1 uM incubated for 2 to 3 days by light microscop; format: cell-based
Outline: (§3)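 FaDu monoculture spheroids were dosed once and imaged at 0, 2, 4 and 7 days after dosing. Fragmentation and growth were judged against untreated spheroids.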

FaDu [8] = experiment: Cytotoxicity against human FADU multicellular tumor spheroid assessed as induction of spheroid disruption incubated for 7 days by light microscopy; format: functional, cell-based; details: 168 h
Outline: (§4)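 Monocultured FaDu spheroids dosed over a concentration range and imaged at 0, 2, 4 and 7 days post-dosing. Volume followed over time, fragmentation scored at the 7-day end point, and EC50 for disruption derived from 7-day dose–response plots. Two independent experiments, mean ± SEM.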

[9] = Apparent permeability from apical to basolateral side in human Caco2 cells at 10 uM at pH 7.4 after 60 mins by mass spectrometry; details: Caco-2, pH 7.4
Tubulin (Sus scrofa) [10] = molecular target: T2, Tubulin (Sus scrofa); experiment: Displacement of [3H]-vinblastine from biotinylated porcine tubulin after 15 mins by competitive binding assay; format: protein assay
Outline: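 Biotinylated porcine tubulin, 0.2 μM [3H]-vinblastine, SPA beads and test compound combined together in G-PEM with 1 mM GTP, 3% DMSO, duplicate wells, 15 min at rt before counting. Nonspecific binding taken with 1000-fold unlabeled excess. IC50 from seven-point semilog curves, four-parameter fit.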

FaDu [11] = experiment: Antitumor activity against human FADU cells xenografted in CD-1 mouse assessed as inhibition of tumor growth at 10 mg/kg, po qd for 10 days measured at 13 and 15 days; format: functional, organism-based; outline: as §1
FaDu [12] = experiment: Cell cycle arrest in human FADU cells assessed as accumulation at G2/M phase after 24 hrs by propidium iodide staining-based flow cytometry; format: functional
Outline: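 FaDu cells seeded at 10^5/well, attached overnight, then exposed to compound in full growth medium at 37 °C for 24 h. Cells were trypsinized, fixed in ice-cold 70% ethanol, treated with RNase A (100 μg/mL), stained overnight in the dark with propidium iodide (50 μg/mL), and analysed by flow cytometry with at least 10000 events per sample.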

[13] = Efflux ratio of apparent permeability from basolateral to apical side over apical to basolateral side in human Caco2 cells; details: Caco-2
SCC-4 = experiment: Cytotoxicity against human SCC4 cells assessed as reduction in cell viability after 72 hrs by MTT assay; format: functional, cell-based; outline: as §2
FaDu [14] = experiment: Induction of microtubule disruption in human FADU cells at 150 nM after 24 hrs by immunofluorescence staining method; format: functional, cell-based
Outline: (§5)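 FaDu cells grown on coverslips (15000/well) for 24 h, then exposed to compound for 24 h. Unassembled tubulin was extracted with PHEM/0.5% Triton X-100/10 μM paclitaxel for 3 min. Cells were fixed in PHEM with 8% paraformaldehyde and 0.3% glutaraldehyde on ice, blocked, then stained with FITC anti-α-tubulin (DM1A) and DAPI. Confocal z-stacks were taken at 100×.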

Tubulin [15] = molecular target: T1, Tubulin; experiment: Displacement of [3H]-colchicine from biotinylated porcine tubulin after 2 hrs by competitive binding assay; format: protein assay
Outline: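 Biotinylated porcine tubulin (750 ng/well) with 0.1 μM [3H]-colchicine and test compound in G-PEM with 1 mM GTP, 3% DMSO, duplicate wells, 2 h at 37 °C. Streptavidin SPA beads then added for 45 min at 37 °C. Nonspecific binding taken with 1000-fold unlabeled excess. IC50 from seven-point semilog curves, four-parameter fit.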

FaDu [16] = experiment: Cytotoxicity against human FADU multicellular tumor spheroid assessed as dispersion of cells from the spheroid at 1 uM incubated for 2 to 7 days by light microscopy; format: functional, cell-based; outline: as §3
MES-SA/Dx5 = experiment: Cytotoxicity against multidrug resistant human MES-SA/Dx5 cells assessed as reduction in cell viability after 72 hrs by MTT assay; format: functional, cell-based; outline: as §2
FaDu [17] = experiment: Cytotoxicity against human FADU cells assessed as reduction in cell viability after 72 hrs by MTT assay; format: functional; details: read-out: LC50 (the source's name)
[18] = Solubility in 2% DMSO containing 50 mM potassium phosphate buffer solution at pH 7.4 by dynamic light scattering method; details: 50 mM potassium phosphate buffer with 2% DMSO
FaDu [19] = experiment: Induction of microtubule disruption in human FADU cells assessed as multipolarization of spindle at 30 nM after 24 hrs by immunofluorescence staining method; format: functional, cell-based; outline: as §5
MES-SA = experiment: Cytotoxicity against human MES-SA cells assessed as reduction in cell viability after 72 hrs by MTT assay; format: functional, cell-based; outline: as §2
[20] = Aqueous solubility of the compound by UV-HPLC
FaDu [21] = experiment: Induction of mitotic spindle defects in human FADU cells at 15 nM after 24 hrs by immunofluorescence staining method; format: functional, cell-based
FaDu [22] = experiment: Cytotoxicity against human FADU multicellular tumor spheroid assessed as dispersion of cells from the spheroid at 0.25 uM incubated for 2 to 7 days by light microscopy; format: functional, cell-based; outline: as §4
FaDu [23] = experiment: Cytotoxicity against human FADU multicellular tumor spheroid assessed as effect on normal spheroid growth at 0.25 uM incubated for 2 to 3 days by light microscopy; format: cell-based; outline: as §4
FaDu [24] = experiment: Induction of microtubule disruption in human FADU cells at 50 nM after 24 hrs by immunofluorescence staining method; format: functional, cell-based
FaDu [25] = experiment: Ratio of EC50 for human FADU multicellular tumor spheroid to LC50 for human FADU cells; format: functional
Outline: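 FaDu spheroids were dosed over a range of concentrations, and spheroid volume was measured at the 7-day endpoint. EC50 for disruption came from dose–response plots, combining two independent experiments. This was compared with the 72 h monolayer MTT LC50 (triplicate wells, nonlinear regression, viability relative to DMSO).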

| Structure (SMILES) | half-life at 1 µM [1] | solubility [4] | Activity (SH-SY5Y) | Activity (SK-MEL-28) | IC50 (Tubulin [5]) | Activity (Tubulin (Sus scrofa) [6]) | EC50 (FaDu [8]) | Papp A→B at 1 h, 10 µM [9] | Activity (Tubulin (Sus scrofa) [10]) | efflux ratio [13] | Activity (SCC-4) | IC50 (Tubulin [15]) | Activity (MES-SA/Dx5) | CC50 (FaDu [17]) | solubility kinetic [18] | Activity (MES-SA) | solubility [20] | other results |
| --- | --- | --- | --- | --- | --- | --- | --- | --- | --- | --- | --- | --- | --- | --- | --- | --- | --- | --- |
| COc1ccc(NC(=O)C(=O)c2cn(CC3CCCO3)c3ccccc23)cn1 (stereo not drawn) | 34 min | soluble | Active | Active | 8300 nM | inactive | 77 nM | 35 ×10⁻⁶ cm/s | Active | 0.7 | Active | 420 nM | Active | 31 nM | 10 µM (≈ 3.79 µg/mL) | Active |  | TGI (FaDu [2]): Active; Ratio (FaDu [3]): 5; Activity (FaDu [7]): Non-toxic; Activity (FaDu [11]): Active; Activity (FaDu [12]): Dose-dependent effect; EC50 (FaDu [12]): 160 nM; Activity (FaDu [14]): Active; Activity (FaDu [16]): Active; Activity (FaDu [19]): Active |
| COc1ccc(NC(=O)C(=O)c2cn(C(C)C)c3ccccc23)cn1 | 5 min | soluble |  |  | 14900 nM | inactive |  | 19.8 ×10⁻⁶ cm/s | Active | 1.4 |  | 1600 nM |  | 85 nM | 20 µM (≈ 6.75 µg/mL) |  | 10 µM (≈ 3.37 µg/mL) |  |
| COCC(C)n1cc(C(=O)C(=O)Nc2ccc(OC)nc2)c2ccccc21 (stereo not drawn) | 16 min | soluble | Active | Active | 3900 nM | inactive | 39 nM | 33.6 ×10⁻⁶ cm/s | inactive | 1.1 | Active | 160 nM | Active | 12 nM | 40 µM (≈ 14.7 µg/mL) | Active | 10 µM (≈ 3.67 µg/mL) | Activity (FaDu [21]): Active; Activity (FaDu [22]): Active; Activity (FaDu [23]): Non-toxic; Activity (FaDu [24]): Active; Ratio (FaDu [25]): 3 |

From ChEMBL document CHEMBL3745658, “An Orally Bioavailable, Indole-3-glyoxylamide Based Series of Tubulin Polymerization Inhibitors Showing Tumor Growth Inhibition in a Mouse Xenograft Model of Head and Neck Cancer” (J Med Chem, 2015)
